ChEMBL document CHEMBL3085708, “Identification and profiling of 3,5-dimethyl-isoxazole-4-carboxylic acid [2-methyl-4-((2S,3'S)-2-methyl-[1,3']bipyrrolidinyl-1'-yl)phenyl] amide as histamine H(3) receptor antagonist for the treatment of depression” (Bioorg Med Chem Lett, 2013)
Values after ≈ are worked out from the molar mass of the structure shown.

How the values were obtained:
[1] = system: Mus musculus; experiment: Toxicity in mouse assessed as effect on convulsion at 30 mg/kg, po; format: organism-based; set-up: dose 30 mg/kg, route oral; details: in vivo
In short: (§1)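 Acute oral group toxicity in mice: behavioural side effects scored (social interaction, motility, preconvulsant signs, convulsions, tremor) after single po doses of 30 and 100 mg/kg.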

[2] = molecular target: Cytochrome P450 3A4 (Homo sapiens, UniProt P08684); experiment: Inhibition of CYP3A4 (unknown origin) after 4 hrs; format: ADME
[3] = Toxicity in po dosed mouse; details: in vivo
[4] = Solubility of the compound in form of crystalline free base in gastrointestinal tract simulated media; format: physicochemical
[5] = system: Mus musculus; experiment: Toxicity in mouse assessed as effect on autonomic activity at 10 to 30 mg/kg, po by Irwin test; format: organism-based; set-up: dose 10-30 mg/kg, route oral; details: in vivo
In short: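 Irwin exploratory general behaviour study in male mice; single oral doses of 0, 10 and 30 mg/kg; behavioural, neurologic and autonomic effects observed.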

[6] = Toxicity in guinea pig heart assessed as decrease in ventricular contraction at 10 uM relative to control; format: tissue-based, Cavia porcellus, Cardiac ventricle
[7] = Dissociation constant, pKa of the compound; format: physicochemical
[8] = Volume of distribution in Sprague-Dawley rat at 2 mg/kg, iv; format: ADME, organism-based; set-up: dose 2 mg/kg, route intravenous; details: in vivo
In short: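 Male Sprague-Dawley rats dosed 2 mg/kg iv in saline (0.5 mg/mL) and 10 mg/kg po in 0.5% MC/0.2% Tween80 (1.0 mg/mL); plasma and brain concentrations followed.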

[9] = molecular target: Sigma non-opioid intracellular receptor 1 (Homo sapiens) (UniProt Q99720); experiment: Inhibition of sigma-1 receptor (unknown origin) at 10 uM relative to control
[10] = Drug metabolism in guinea pig liver microsomes; format: ADME, Cavia porcellus, Microsome; details: read-out: Drug metabolism
[11] = AUC (0 to infinity) in OF1 mouse brain at 10 mg/kg, po; format: ADME, organism-based; set-up: time infinity, dose 10 mg/kg, route oral
In short: (§2)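 Single-dose PK; male OF1 mice and male Sprague-Dawley rats, 2 mg/kg iv and 10 mg/kg po. Mouse vehicles: iv 50% 1-methyl-2-pyrrolidinone in saline (1.0 mg/mL); po 5% DMSO/0.5% MC/0.2% Tween80 (1.0 mg/mL). Rat vehicles: iv saline (0.5 mg/mL); po 0.5% MC/0.2% Tween80 (1.0 mg/mL). Plasma and brain exposure read as AUC0-∞ and t1/2.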

[12] = Tmax in OF1 mouse plasma at 10 mg/kg, po; format: ADME, organism-based; set-up: dose 10 mg/kg, route oral
In short: (§3)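 Male OF1 mice given 2 mg/kg iv (50% 1-methyl-2-pyrrolidinone in saline, 1.0 mg/mL) and 10 mg/kg po (5% DMSO/0.5% MC/0.2% Tween80, 1.0 mg/mL); plasma and brain exposure measured; B/P ratio from iv AUC.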

[13] = Drug metabolism in mouse plasma at 100 ng/ml after 4 hrs; format: ADME, cell-free; details: read-out: Drug metabolism
In short: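 Compound spiked into blank plasma of human, mouse, rat, rabbit, macaque and dog at 100 ng/ml, then incubated in a 37 °C water bath for up to 4 h; percent metabolized reported.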

[14] = Solubility of the compound in form of crystalline free base in water; format: physicochemical
[15] = species on record: Homo sapiens; experiment: Inhibition of sigma-2 receptor (unknown origin) at 10 uM relative to control
[16] = Drug metabolism in dog liver microsomes; format: ADME, Canis lupus familiaris; details: read-out: Drug metabolism
[17] = molecular target: T1, Voltage-gated inwardly rectifying potassium channel KCNH2 (Canis lupus familiaris, UniProt Q9TSZ3); experiment: Inhibition of canine ERG current transfected in CHO cells by patch clamp assay; format: cell-based
T1 sequence (Q9TSZ3 whole entry): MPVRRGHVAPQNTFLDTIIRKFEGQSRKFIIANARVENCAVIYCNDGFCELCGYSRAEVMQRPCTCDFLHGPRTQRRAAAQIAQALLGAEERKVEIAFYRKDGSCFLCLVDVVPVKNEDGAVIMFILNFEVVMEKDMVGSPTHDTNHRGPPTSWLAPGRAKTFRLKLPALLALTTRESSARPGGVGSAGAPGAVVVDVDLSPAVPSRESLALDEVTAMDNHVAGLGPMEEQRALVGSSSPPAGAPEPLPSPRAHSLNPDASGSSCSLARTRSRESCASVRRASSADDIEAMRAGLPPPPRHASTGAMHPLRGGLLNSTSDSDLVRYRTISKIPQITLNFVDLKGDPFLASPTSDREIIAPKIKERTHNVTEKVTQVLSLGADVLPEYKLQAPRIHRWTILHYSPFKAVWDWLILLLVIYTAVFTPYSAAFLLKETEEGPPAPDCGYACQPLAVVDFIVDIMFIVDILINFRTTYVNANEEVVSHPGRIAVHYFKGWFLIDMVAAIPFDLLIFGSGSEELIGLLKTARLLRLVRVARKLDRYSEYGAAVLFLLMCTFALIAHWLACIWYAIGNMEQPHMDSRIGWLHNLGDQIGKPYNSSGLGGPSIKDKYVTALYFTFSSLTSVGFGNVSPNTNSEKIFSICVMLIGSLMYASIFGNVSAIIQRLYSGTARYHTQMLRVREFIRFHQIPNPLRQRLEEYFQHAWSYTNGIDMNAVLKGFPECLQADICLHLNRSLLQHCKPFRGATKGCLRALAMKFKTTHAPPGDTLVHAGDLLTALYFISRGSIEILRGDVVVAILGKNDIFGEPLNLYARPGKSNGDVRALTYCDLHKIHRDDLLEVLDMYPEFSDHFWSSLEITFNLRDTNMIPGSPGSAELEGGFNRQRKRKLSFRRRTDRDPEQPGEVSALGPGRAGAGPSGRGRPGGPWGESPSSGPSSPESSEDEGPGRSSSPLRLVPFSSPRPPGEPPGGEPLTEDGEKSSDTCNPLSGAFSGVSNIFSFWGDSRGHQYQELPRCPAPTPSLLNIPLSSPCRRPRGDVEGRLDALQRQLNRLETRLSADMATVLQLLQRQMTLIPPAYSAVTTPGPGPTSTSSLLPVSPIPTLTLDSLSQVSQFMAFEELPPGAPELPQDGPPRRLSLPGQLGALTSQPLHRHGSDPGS
In short: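 Whole-cell patch clamp on CHO cells stably transfected with the canine ERG gene; cERG current IC50 from n = 4.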

[18] = system: Heart; experiment: Toxicity in guinea pig heart assessed as effect on coronary pressure at 0.1 to 30 uM; format: tissue-based, Cavia porcellus
[19] = Elimination half life in OF1 mouse brain at 10 mg/kg, po; format: ADME, organism-based; set-up: dose 10 mg/kg, route oral; details: read-out: beta t1/2 (converted); in short: as §2
[20] = system: Mus musculus; experiment: Toxicity in mouse assessed as appearance of tremor at 100 mg/kg, po; format: organism-based; set-up: dose 100 mg/kg, route oral; details: in vivo; in short: as §1
[21] = system: Hepatocyte; experiment: Intrinsic clearance in human hepatocytes measured per 10^6 cells; format: ADME, cell-based
In short: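 Intrinsic clearance in human hepatocytes, expressed as mL h−1 per 10^6 hepatocytes, n = 4.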

[22] = Elimination half life in Sprague-Dawley rat brain at 2 mg/kg, iv; format: ADME, organism-based; set-up: dose 2 mg/kg, route intravenous; details: read-out: beta t1/2 (converted); in short: as §2
[23] = molecular target: Histamine H3 receptor (Homo sapiens, UniProt Q9Y5N1); experiment: Displacement of [3H]-methylhistamine from human histamine H3 receptor transfected in human 293 cells after 1 hr by scintillation counting analysis; format: cell-based
[24] = Oral bioavailability in OF1 mouse at 10 mg/kg; format: ADME, organism-based; details: in vivo; in short: as §3
[25] = AUC (0 to infinity) in Sprague-Dawley rat brain at 2 mg/kg, iv; format: ADME, organism-based; set-up: time infinity, dose 2 mg/kg, route intravenous; in short: as §2
[26] = system: Mus musculus; experiment: Plasma clearance in OF1 mouse at 2 mg/kg, iv; format: ADME, organism-based; set-up: dose 2 mg/kg, route intravenous; details: in vivo; in short: as §3

Chain of Cytochrome P450 3A4 (P08684 whole entry): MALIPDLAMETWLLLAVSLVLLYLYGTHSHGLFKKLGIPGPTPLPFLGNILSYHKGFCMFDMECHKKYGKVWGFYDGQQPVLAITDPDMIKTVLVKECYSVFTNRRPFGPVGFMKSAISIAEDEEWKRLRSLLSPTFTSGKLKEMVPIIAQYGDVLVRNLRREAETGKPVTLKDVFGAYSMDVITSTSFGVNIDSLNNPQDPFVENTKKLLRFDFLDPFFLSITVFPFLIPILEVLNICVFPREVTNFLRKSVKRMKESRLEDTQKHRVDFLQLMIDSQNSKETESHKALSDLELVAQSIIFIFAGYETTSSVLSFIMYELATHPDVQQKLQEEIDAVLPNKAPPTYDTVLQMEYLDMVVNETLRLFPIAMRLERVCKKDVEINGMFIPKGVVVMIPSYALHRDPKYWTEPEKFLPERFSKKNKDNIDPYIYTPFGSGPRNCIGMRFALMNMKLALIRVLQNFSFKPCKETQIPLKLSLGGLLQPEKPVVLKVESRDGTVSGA
Chain of Sigma non-opioid intracellular receptor 1 (Homo sapiens) (Q99720 whole entry): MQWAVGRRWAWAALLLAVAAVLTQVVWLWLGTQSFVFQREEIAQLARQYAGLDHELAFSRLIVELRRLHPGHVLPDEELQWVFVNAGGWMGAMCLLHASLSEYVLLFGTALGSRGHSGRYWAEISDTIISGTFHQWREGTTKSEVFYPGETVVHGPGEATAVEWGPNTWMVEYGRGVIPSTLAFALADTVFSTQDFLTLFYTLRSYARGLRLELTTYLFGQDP
Chain of Histamine H3 receptor (Q9Y5N1 whole entry): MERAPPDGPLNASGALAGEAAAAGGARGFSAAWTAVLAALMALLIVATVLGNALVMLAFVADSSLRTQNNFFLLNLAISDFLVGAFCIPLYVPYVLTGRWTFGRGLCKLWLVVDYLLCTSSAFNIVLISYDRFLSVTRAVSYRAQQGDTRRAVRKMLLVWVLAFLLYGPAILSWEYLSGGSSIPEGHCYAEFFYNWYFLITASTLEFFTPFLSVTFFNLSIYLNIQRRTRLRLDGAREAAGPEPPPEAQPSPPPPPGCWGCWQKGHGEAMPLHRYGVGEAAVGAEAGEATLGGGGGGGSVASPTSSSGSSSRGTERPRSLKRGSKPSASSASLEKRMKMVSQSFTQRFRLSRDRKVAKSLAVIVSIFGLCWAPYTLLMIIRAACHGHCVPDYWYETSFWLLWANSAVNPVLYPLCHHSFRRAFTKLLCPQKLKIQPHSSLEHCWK

Structure (SMILES): Cc1cc(N2CC[C@H](N3CCC[C@@H]3C)C2)ccc1NC(=O)c1c(C)noc1C
- Activity [1]: Non-toxic
- IC50 [2]: > 100 µM
- MTD [3]: 30 mg/kg
- solubility [4]: > 2 mg/mL
- Activity [5]: Non-toxic
- inhibition at 10 µM [6]: 23%
- pKa [7]: 10.1
- Vd [8]: 2.8 L/kg
- inhibition [9]: 73%
- metabolised [10]: 35%
- AUC(0-inf) [11]: 3.1 µg·h/mL
- Tmax [12]: 0.17 h
- metabolised at 4 h, 100 ng/ml [13]: < 5%
- solubility [14]: 0.11 mg/mL (≈ 288 µM)
- inhibition [15]: 73%
- metabolised [16]: < 5%
- IC50 [17]: 44 µM
- Activity [18]: Non-toxic
- half-life [19]: 4.7 h
- Activity [20]: Toxic
- CLH [21]: 0.04 mL/h
- half-life [22]: 1.8 h
- Ki [23]: 0.0001 µM
- bioavailability [24]: 57%
- AUC(0-inf) [25]: 1.2 µg·h/mL
- clearance [26]: 3 L/h/kg
